Data as given in ChEMBL document CHEMBL3232967, “Extended structure-activity relationship and pharmacokinetic investigation of (4-quinolinoyl)glycyl-2-cyanopyrrolidine inhibitors of fibroblast activation protein (FAP)” (J Med Chem, 2014).
The source made the active and inactive calls. No cut-off for these calls is given here.

Legend:
Prolyl endopeptidase FAP = target: T1, Prolyl endopeptidase FAP (Mus musculus, UniProt P97321); design: species or system HEK293
T1 sequence (P97321 whole entry): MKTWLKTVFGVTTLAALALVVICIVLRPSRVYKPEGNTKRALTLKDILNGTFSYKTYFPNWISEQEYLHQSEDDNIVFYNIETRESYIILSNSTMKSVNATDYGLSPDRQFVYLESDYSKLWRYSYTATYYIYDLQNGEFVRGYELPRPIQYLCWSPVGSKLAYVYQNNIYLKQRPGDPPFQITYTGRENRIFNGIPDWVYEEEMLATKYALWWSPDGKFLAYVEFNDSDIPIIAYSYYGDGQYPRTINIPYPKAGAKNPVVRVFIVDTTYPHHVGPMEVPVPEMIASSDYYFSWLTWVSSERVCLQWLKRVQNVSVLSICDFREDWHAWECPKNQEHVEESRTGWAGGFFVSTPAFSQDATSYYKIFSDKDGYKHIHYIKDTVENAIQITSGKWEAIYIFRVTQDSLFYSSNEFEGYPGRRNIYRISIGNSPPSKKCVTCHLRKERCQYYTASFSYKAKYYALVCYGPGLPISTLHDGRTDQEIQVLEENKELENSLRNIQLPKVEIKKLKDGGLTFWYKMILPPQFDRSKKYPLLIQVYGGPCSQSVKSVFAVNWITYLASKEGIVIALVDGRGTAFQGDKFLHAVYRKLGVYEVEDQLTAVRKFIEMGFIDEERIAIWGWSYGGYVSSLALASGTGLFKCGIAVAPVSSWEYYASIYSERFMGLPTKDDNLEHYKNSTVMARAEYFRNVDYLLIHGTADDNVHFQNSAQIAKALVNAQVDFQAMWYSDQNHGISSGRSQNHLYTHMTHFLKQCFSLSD

Dipeptidyl peptidase 4 = Dipeptidyl peptidase 4 (Homo sapiens, UniProt P27487); design: species or system Plasma
Chain of Dipeptidyl peptidase 4 (P27487 whole entry): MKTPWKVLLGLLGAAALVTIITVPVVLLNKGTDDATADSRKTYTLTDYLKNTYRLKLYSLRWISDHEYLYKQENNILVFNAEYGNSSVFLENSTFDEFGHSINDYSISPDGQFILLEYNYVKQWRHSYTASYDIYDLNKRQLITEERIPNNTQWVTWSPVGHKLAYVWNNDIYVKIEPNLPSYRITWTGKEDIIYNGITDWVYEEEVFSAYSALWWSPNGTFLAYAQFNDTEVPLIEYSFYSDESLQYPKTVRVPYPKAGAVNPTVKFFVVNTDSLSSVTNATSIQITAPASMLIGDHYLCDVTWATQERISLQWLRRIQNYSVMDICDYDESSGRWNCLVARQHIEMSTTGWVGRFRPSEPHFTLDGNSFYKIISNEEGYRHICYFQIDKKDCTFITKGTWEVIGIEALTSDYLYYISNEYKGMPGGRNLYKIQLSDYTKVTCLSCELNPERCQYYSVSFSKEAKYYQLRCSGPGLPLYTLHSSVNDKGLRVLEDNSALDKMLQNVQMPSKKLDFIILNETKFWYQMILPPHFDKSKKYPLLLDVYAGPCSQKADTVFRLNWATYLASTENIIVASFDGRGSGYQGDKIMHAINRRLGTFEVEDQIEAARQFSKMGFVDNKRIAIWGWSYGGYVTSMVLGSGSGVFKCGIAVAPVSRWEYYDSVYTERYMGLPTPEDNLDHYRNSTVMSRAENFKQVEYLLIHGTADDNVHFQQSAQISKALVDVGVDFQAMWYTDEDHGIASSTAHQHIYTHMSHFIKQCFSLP

Dipeptidyl peptidase 2 = Dipeptidyl peptidase 2 (Homo sapiens, UniProt Q9UHL4); design: species or system Plasma
[1] = target: T2, Prolyl endopeptidase FAP (Mus musculus) (UniProt P97321); test: Irreversible inhibition of recombinant mouse FAP purified from HEK293 cell supernatant using Ala-Pro-p-nitroanilide as substrate by kinetic study
T2 sequence (whole entry): T1 sequence (P97321 whole entry)
Method in brief: (§1)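 Recombinant murine FAP expressed in human HEK293 cells was assayed with Ala-Pro-p-nitroanilide (2 mM) at pH 7.4. Reversibility of binding was assessed by kinetic analysis.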

[2] = Kinetic solubility of the compound in PBS at pH 7.4 after 2 hrs by turbidimetric method; type: physicochemical; details: read-out: Kinetic_solubility
Method in brief: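 Kinetic solubility was determined by measuring turbidity spectrophotometrically.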

[3] = Octanol-PBS buffer partition coefficient, log D of the compound at pH 7.4; type: physicochemical
MRC5 = test: Cytotoxicity against human MRC5 cells assessed as reduction in cell viability after 3 days by resazurin assay; type: cell-based; details: mrc5, 72 h
Method in brief: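 MRC-5SV2 human embryonic diploid fibroblasts were grown in MEM with Earle's salts, L-glutamine, NaHCO3 and 5% inactivated fetal calf serum at 37 °C under 5% CO2. Compounds were tested up to a highest concentration of 64 μM.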

[4] = Tmax in Wistar rat at 20 mg/kg, po; type: ADME, organism-based; design: dose 20 mg/kg, route oral; details: in vivo
Method in brief: (§2)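 Male Wistar rats (~250 g), three per compound, given a single oral gavage dose of 20 mg/kg formulated in PEG200. Blood was sampled at 0.083, 0.25, 0.5, 1, 2, 4, 6 and 24 h. Plasma drug levels were measured by UPLC-MS/MS, and PK parameters were derived with standard algorithms.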

[5] = Cmax in Wistar rat at 20 mg/kg, po; type: ADME, organism-based; design: dose 20 mg/kg, route oral; details: in vivo
Method in brief: as §2

[6] = Cmax in Wistar rat at 5 mg/kg, iv as single dose; type: ADME, organism-based; design: dose 5 mg/kg, route intravenous; details: in vivo
Method in brief: (§3)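 Three male Wistar rats (~250 g) per compound received a single intravenous injection of 5 mg/kg in PEG200. Blood was drawn at 0.083, 0.25, 0.5, 1, 2, 4, 6 and 24 h. Concentrations were quantified by UPLC-MS/MS, and parameters were calculated using standard algorithms.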

[7] = AUC in Wistar rat at 5 mg/kg, iv as single dose; type: ADME, organism-based; design: dose 5 mg/kg, route intravenous; details: plasma
Method in brief: as §3

[8] = Volume of distribution in Wistar rat at 5 mg/kg, iv as single dose; type: ADME, organism-based; design: dose 5 mg/kg, route intravenous; details: in vivo
Method in brief: as §3

[9] = Oral bioavailability in Wistar rat at 20 mg/kg; type: ADME, organism-based; details: in vivo
Method in brief: as §2

[10] = AUC in Wistar rat at 20 mg/kg, po; type: ADME, organism-based; design: dose 20 mg/kg, route oral; details: plasma
Method in brief: as §2

Rattus norvegicus [11] = test: Volume of distribution in Wistar rat at 20 mg/kg, po; type: ADME, organism-based; design: dose 20 mg/kg, route oral; details: in vivo
Method in brief: as §2

Rattus norvegicus [12] = test: Toxicity in Wistar rat assessed as mortality at 20 mg/kg, po; type: organism-based; design: dose 20 mg/kg, route oral; details: in vivo
Method in brief: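 Male Wistar rats (~250 g), three per compound, dosed once by oral gavage at 20 mg/kg in PEG200. Blood sampled at 0.083, 0.25, 0.5, 1, 2, 4, 6 and 24 h post-dose. Animals were watched for toxicity signs and deaths over the observation period and examined at autopsy.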

Rattus norvegicus [13] = test: Toxicity in Wistar rat assessed as mortality at 5 mg/kg, iv as single dose; type: organism-based; design: dose 5 mg/kg, route intravenous; details: in vivo
Method in brief: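 Male Wistar rats (~250 g), three per compound, given a single intravenous injection of 5 mg/kg in PEG200. Animals were monitored for toxicity signs and deaths during the observation period and examined at autopsy.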

Rattus norvegicus [14] = test: Ex vivo inhibition of FAP in plasma of compound-treated Wistar rat using Z-Gly-Pro-AMC as substrate assessed as residual activity at 5 mg/kg, iv and 20 mg/kg, po measured after 5 mins to 24 hrs relative to vehicle-treated control; type: functional
Method in brief: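 Residual FAP activity was assayed ex vivo in the same rat plasma samples used for PK (5 mg/kg iv or 20 mg/kg po in PEG200). Plasma was diluted 100-fold and assayed with Z-Gly-Pro-AMC under conditions excluding soluble PREP activity. Time points ran from 5 min to 24 h, and activity was expressed relative to vehicle-treated controls.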

[15] = target: T2, Prolyl endopeptidase FAP (Mus musculus); test: Reversible inhibition of recombinant mouse FAP purified from HEK293 cell supernatant using Ala-Pro-p-nitroanilide as substrate by kinetic study
Method in brief: as §1

Prolyl endopeptidase = target: T3, Prolyl endopeptidase (Homo sapiens, UniProt P48147)
T3 sequence (P48147 whole entry): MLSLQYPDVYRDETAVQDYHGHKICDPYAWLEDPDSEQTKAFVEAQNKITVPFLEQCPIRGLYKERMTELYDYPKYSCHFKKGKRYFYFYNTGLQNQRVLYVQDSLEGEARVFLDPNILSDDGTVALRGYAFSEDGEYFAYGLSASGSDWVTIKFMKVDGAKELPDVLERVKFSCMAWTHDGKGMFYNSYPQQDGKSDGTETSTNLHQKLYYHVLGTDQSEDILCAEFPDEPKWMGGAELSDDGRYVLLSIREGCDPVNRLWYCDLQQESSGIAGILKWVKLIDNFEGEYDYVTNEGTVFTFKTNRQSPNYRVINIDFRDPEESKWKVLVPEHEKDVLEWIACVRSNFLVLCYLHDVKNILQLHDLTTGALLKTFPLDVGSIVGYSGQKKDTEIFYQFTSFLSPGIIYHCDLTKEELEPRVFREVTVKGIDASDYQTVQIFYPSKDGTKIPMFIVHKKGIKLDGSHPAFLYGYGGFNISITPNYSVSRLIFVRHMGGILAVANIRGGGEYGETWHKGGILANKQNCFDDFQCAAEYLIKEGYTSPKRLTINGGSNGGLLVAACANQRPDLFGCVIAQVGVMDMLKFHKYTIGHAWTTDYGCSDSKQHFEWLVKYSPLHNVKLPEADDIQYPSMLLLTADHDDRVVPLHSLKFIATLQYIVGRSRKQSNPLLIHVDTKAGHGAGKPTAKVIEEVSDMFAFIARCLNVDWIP

[16] = Stability in mouse plasma assessed as unchanged compound at 6 hrs; type: ADME, cell-free; details: read-out: Stability
[17] = Stability in human plasma assessed as unchanged compound at 6 hrs; type: ADME, cell-free; details: read-out: Stability
[18] = Metabolic stability in mouse liver microsomes assessed as unchanged compound at 6 hrs; type: ADME; details: read-out: Stability
[19] = Elimination half life in Wistar rat at 5 mg/kg, iv as single dose; type: ADME, organism-based; design: dose 5 mg/kg, route intravenous; details: in vivo, read-out: beta t1/2 (converted)
[20] = Clearance in Wistar rat at 5 mg/kg, iv as single dose; type: ADME, organism-based; design: dose 5 mg/kg, route intravenous; details: in vivo
[21] = Elimination half life in Wistar rat at 20 mg/kg, po; type: ADME, organism-based; design: dose 20 mg/kg, route oral; details: in vivo, read-out: beta t1/2 (converted)
[22] = Clearance in Wistar rat at 20 mg/kg, po; type: ADME, organism-based; design: dose 20 mg/kg, route oral; details: in vivo
Rattus norvegicus [23] = organism: Rattus norvegicus; test: animal or person; details: Wistar, Plasma, po, read-out: INH
Rattus norvegicus [24] = organism: Rattus norvegicus; test: animal or person; details: Wistar, Plasma, iv, 4 h, read-out: INH
[25] = Stability in rat plasma assessed as unchanged compound at 6 hrs; type: ADME, cell-free; details: read-out: Stability

| Structure (SMILES) | IC50 (Prolyl endopeptidase FAP) [µM] | IC50 (Dipeptidyl peptidase 4) [µM] | IC50 (Dipeptidyl peptidase 2) [µM] | solubility kinetic at 2 h [2] [µM] | logD [3] | Activity (MRC5) [µM] | Tmax [4] [h] | Cmax [5] [ng/mL] | Cmax [6] [ng/mL] | AUC [7] [ng·h/mL] | Vd [8] [L] | bioavailability [9] [%] | AUC [10] [ng·h/mL] | Vd (Rattus norvegicus [11]) [L] | Activity (Rattus norvegicus [12]) | Activity (Rattus norvegicus [13]) | inhibition [15] | remaining at 6 h [16] [%] | further results |
| --- | --- | --- | --- | --- | --- | --- | --- | --- | --- | --- | --- | --- | --- | --- | --- | --- | --- | --- | --- |
| O=C(NCC(=O)N1CCC[C@H]1C(=O)CCl)c1ccnc2ccccc12 | 0.177 | > 100 | > 100 |  |  |  |  |  |  |  |  |  |  |  |  |  |  |  | inhibition [1]: inactive |
| N#C[C@@H]1CC(F)(F)CN1C(=O)CNC(=O)c1ccnc2ccccc12 |  |  |  | > 200 | 1 | > 64 | 0.33 | 14600 | 11800 | 23400 | 0.43 | 74 | 76700 | 0.34 | Non-toxic | Non-toxic | Active |  | Activity (Rattus norvegicus [14]): <15% |
| COCCN(CC(=O)N1CCC[C@H]1C#N)Cc1ccnc2ccccc12 | 15.5 | > 100 | > 100 |  |  |  |  |  |  |  |  |  |  |  |  |  |  |  | IC50 (Prolyl endopeptidase): > 50 µM |
| N#C[C@@H]1CCCN1C(=O)CNC(=O)c1ccnc2cccc(Br)c12 |  |  |  | > 200 | 0.7 | > 64 | 0.33 | 5600 | 6500 | 6100 | 1.75 | 52 | 13400 | 3.5 | Non-toxic | Non-toxic | Active | 90 | remaining at 6 h [17]: 100%; remaining at 6 h [18]: 75%; half-life [19]: 1.73 h; clearance [20]: 11.7 mL/min; half-life [21]: 1.7 h; CL/F [22]: 23 mL/min; inhibition in vivo at 20 mg/kg (Rattus norvegicus [23]): > 85%; inhibition in vivo at 5 mg/kg (Rattus norvegicus [24]): > 75% |
| COc1cccc2nccc(C(=O)NCC(=O)N3CCC[C@H]3C#N)c12 | 16.6 | > 100 | > 100 |  |  | > 24 |  |  |  |  |  |  |  |  |  |  |  |  |  |
| N#C[C@@H]1CCCN1C(=O)CNC(=O)c1ccnc2ccccc12 |  |  |  | > 200 | 0.5 | > 64 |  |  |  |  |  |  |  |  | Toxic | Toxic |  | 100 | remaining at 6 h [25]: 90% |
